Assay results from ChEMBL document CHEMBL1141137, “Design and synthesis of tricyclic imidazo[4,5-b]pyridin-2-ones as corticotropin-releasing factor-1 antagonists” (J Med Chem, 2005).

Assays:
[1] = biological target: T1, Corticotropin-releasing factor receptor 1 (Homo sapiens, UniProt P34998); assay: Binding affinity for corticotropin-releasing factor-1 expressed in […] cells; format: cell-based
T1 sequence (P34998 whole entry): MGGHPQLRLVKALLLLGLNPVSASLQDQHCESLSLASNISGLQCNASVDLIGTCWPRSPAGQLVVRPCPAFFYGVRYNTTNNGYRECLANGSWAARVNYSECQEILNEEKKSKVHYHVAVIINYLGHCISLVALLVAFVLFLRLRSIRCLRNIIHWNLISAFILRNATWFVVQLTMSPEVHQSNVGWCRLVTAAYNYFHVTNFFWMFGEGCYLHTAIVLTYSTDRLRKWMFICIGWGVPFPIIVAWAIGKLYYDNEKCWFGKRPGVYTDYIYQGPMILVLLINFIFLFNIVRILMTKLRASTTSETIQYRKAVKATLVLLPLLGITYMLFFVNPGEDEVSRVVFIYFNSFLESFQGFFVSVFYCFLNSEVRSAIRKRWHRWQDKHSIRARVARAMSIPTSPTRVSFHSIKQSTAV
Method in brief: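 Cloned human CRF1 receptor expressed in […] cells. Radiolabeled sauvagine used as ligand. Ki derived from dose–response curves over 1 nM to 10 μM. Values are the mean of three or more independent determinations.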

[2] = Volume distribution in rat was determined upon intravenous administration; conditions: in vivo
[3] = Concentration maximum in brain of rat was determined after 1 hr upon oral administration; format: ADME, organism-based; set-up: route oral
Method in brief: (§1)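 Male Sprague-Dawley rats given 10 mg/kg intravenously or orally. Plasma clearance, volume of distribution and terminal half-life taken from the iv arm. Plasma and brain Cmax taken after oral dosing. Oral bioavailability estimated. Brain exposure relative to plasma based on AUC (0–6 h).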

[4] = Concentration maximum in plasma of rat was determined after 1 h upon oral administration; format: ADME, organism-based; set-up: route oral; method in brief: as §1
[5] = biological target: T1, Corticotropin-releasing factor receptor 1; assay: Inhibition of CRF stimulated cAMP production in CHO cells expressing CRF1 receptor; format: functional, cell-based
[6] = Terminal half life in rat was determined upon intravenous administration; conditions: in vivo
[7] = Plasma clearance in rat was determined upon i.v. administration; format: ADME, organism-based; conditions: iv; method in brief: as §1
[8] = Oral bioavailability in Rat upon oral administration; format: ADME, organism-based; conditions: in vivo; method in brief: as §1
[9] = Terminal half life in rat was determined upon oral administration; format: ADME, organism-based; conditions: in vivo

Row | SMILES | Ki [1] [nM] | other results
1 | CCCC(CCC)N1CCn2nc(-c3ccc(Cl)cc3Cl)c3nc(C)cc1c32 | 4.5 | 
2 | CCCC(CCC)N1CCn2c(=O)n(-c3ccc(C(F)(F)F)cc3)c3nc(C)cc1c32 | 17 | 
3 | CCCC(CCC)N1CCn2c(=O)n(-c3ccc(Cl)cc3Cl)c3nc(C)cc1c32 | 5.1 | 
4 | CCCC(CCC)N1CCn2c(=O)n(-c3ccc(C(=O)OC)cc3)c3nc(C)cc1c32 | 920 | 
5 | CCCC(CCC)N1CCn2c(=O)n(-c3ccc(OC)cc3)c3nc(C)cc1c32 | 2 | Vd [2]: 7.2 L/kg; Cmax [3]: 1180 ng/g; Cmax [4]: 356 ng/mL; IC50 [5]: 71 nM; half-life [6]: 1.6 h; clearance [7]: 53.4 mL/min/kg; bioavailability [8]: 30%
6 | CCC(CC)N1CCn2c(=O)n(-c3ccc(OC)cc3C)c3nc(C)cc1c32 | 20 | 
7 | CCCC(CCC)N1CCn2c(=O)n(-c3ccc(C(C)C)cc3Br)c3nc(C)cc1c32 | 1.1 | 
8 | CCCC(CCC)N1CCn2c(=O)n(-c3ccc(S(C)(=O)=O)cc3)c3nc(C)cc1c32 | 460 | 
9 | CCCC(CCC)N1CCn2c(=O)n(-c3ccccc3OC)c3nc(C)cc1c32 | 44 | 
10 | CCCC(CCC)N1CCn2c(=O)n(-c3cccc(OC)c3)c3nc(C)cc1c32 | 130 | 
11 | CCC(CC)N1CCn2c(=O)n(-c3ccc(C(F)(F)F)cc3)c3nc(C)cc1c32 | 170 | 
12 | CCC(CC)N1CCn2c(=O)n(-c3ccc(OC)cc3)c3nc(C)cc1c32 | 8 | 
13 | CCCC(CCC)N1CCn2c(=O)n(-c3ccc(OC)nc3)c3nc(C)cc1c32 | 60 | 
14 | CCCC(CCC)N1CCn2c(=O)n(-c3ccc(OCC)cc3)c3nc(C)cc1c32 | 140 | 
15 | CCCC(CCC)N1CCn2c(=O)n(-c3ccc(Cl)cc3)c3nc(C)cc1c32 | 12 | 
16 | CCCCN1CCn2c(=O)n(-c3ccc(OC)cc3)c3nc(C)cc1c32 | 8800 | 
17 | COc1ccc(-n2c(=O)n3c4c(cc(C)nc42)N(C(C)C)CC3)cc1 | > 10000 | 
18 | CCCC(CCC)N1CCn2c(=O)n(-c3ccc(Cl)cn3)c3nc(C)cc1c32 | 23 | 
19 | CCC(CC)N1CCn2c(=O)n(-c3ccc(Cl)cc3)c3nc(C)cc1c32 | 58 | 
20 | COCC(COC)Nc1nc(C)nc2c(-c3ccc(Cl)cc3Cl)c(C)nn12 |  | Vd [2]: 22 L/kg; half-life [9]: 16 h
21 | CCCCN(CC)c1nc(C)nc2c1c(C)cn2-c1c(C)cc(C)cc1C [CP-154526] |  | Vd [2]: 105 L/kg; T1/2 [9]: 51 h
